Reference: ChEMBL document CHEMBL1139058, “Synthesis, in vitro and in silico evaluation of l-tyrosine containing PPARalpha/gamma dual agonists” (2007)

Experiments:
[1] = molecular target: T1, Peroxisome proliferator-activated receptor alpha (Homo sapiens) (UniProt Q07869); experiment: Agonist activity at human PPARalpha in HEK293T cells at 50 uM by GAL4 transactivation assay relative to WY-14643; type: functional, cell-based; details: HEK-293T
T1 sequence (whole entry): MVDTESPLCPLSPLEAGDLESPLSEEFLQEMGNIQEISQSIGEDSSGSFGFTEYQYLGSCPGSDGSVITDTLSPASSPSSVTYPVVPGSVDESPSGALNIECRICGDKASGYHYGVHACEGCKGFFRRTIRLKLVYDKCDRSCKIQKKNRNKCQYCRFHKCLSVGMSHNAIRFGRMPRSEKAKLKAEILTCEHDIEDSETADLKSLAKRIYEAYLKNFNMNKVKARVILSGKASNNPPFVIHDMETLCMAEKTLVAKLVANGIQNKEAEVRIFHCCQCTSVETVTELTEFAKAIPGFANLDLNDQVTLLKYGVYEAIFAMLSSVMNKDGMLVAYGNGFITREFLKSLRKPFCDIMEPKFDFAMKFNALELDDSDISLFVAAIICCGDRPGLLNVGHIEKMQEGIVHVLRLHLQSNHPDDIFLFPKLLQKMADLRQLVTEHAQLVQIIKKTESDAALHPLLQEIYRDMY
How it was run: (§1)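 HEK 293T cells grown in DMEM-10% FBS at 37 °C, 5% CO2, then plated at 50–60% confluence in DMEM with 10% delipidated FBS one day before Superfect transfection. Reagent removed after 3 h. At 42 h post-transfection, cells moved to phenol red-free DMEM-DFBS and treated 18 h with compound or vehicle. Cells lysed, luciferase measured, expressed as fold activation over untreated cells.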

[2] = Agonist activity at human PPARgamma 1 in HEK293T cells at 50 uM by GAL4 transactivation assay relative to rosiglitazone; type: functional, HEK-293T; how it was run: as §1

Activity [1] | Structure (SMILES) | Activity [2]
0.3 | C/C(=C/C(=O)c1ccccc1)N[C@@H](Cc1ccc(OCCc2ccc(C(F)(F)F)cc2)cc1)C(=O)O | 0.7
1.2 | O=C(C1=C(N[C@@H](Cc2ccc(OCCOc3cccc4[nH]c5ccccc5c34)cc2)C(=O)O)CCCC1)c1ccccc1 | 11.2
1 | O=C(C1=C(N[C@@H](Cc2ccc(OCCn3c4ccccc4c4ccccc43)cc2)C(=O)O)CCCC1)c1ccccc1 | 8.4
2 | C/C(=C/C(=O)c1ccccc1)N[C@@H](Cc1ccc(OCCOc2ccc3c(c2)[nH]c2ccccc23)cc1)C(=O)O | 4.2
0.5 | COC(=O)[C@H](Cc1ccc(OCCn2c3ccccc3c3ccccc32)cc1)NC1=C(C(=O)c2ccccc2)CCCC1 | 3
1.4 | COC(=O)[C@H](Cc1ccc(OCCOc2cccc3[nH]c4ccccc4c23)cc1)NC1=C(C(=O)c2ccccc2)CCCC1 | 4.7

The remaining lines, values behind:

Structure (SMILES) | Activity [1] | Activity [2]
COC(=O)[C@H](Cc1ccc(OCCOc2ccc3c(c2)[nH]c2ccccc23)cc1)N/C(C)=C\C(=O)c1ccccc1 | 1.9 | 1.8
C/C(=C/C(=O)c1ccccc1)N[C@@H](Cc1ccc(OCCn2c3ccccc3c3ccccc32)cc1)C(=O)O | 1.4 | 1.7
C/C(=C/C(=O)c1ccccc1)N[C@@H](Cc1ccc(OCCCOc2cccc3[nH]c4ccccc4c23)cc1)C(=O)O | 5.1 | 15.1
COC(=O)[C@H](Cc1ccc(OCCn2c3ccccc3c3ccccc32)cc1)N/C(C)=C\C(=O)c1ccccc1 | 1.2 | 1.9
C/C(=C/C(=O)c1ccccc1)N[C@@H](Cc1ccc(OCCOc2cc(C(F)(F)F)nc3c(C(F)(F)F)cccc23)cc1)C(=O)O | 1.1 | 2.3
C/C(=C/C(=O)c1ccccc1)N[C@@H](Cc1ccc(OCCOc2ccc(C(=O)c3ccc(Cl)cc3)cc2)cc1)C(=O)O | 2.8 | 22.6
C/C(=C/C(=O)c1ccccc1)N[C@@H](Cc1ccc(OCCOc2cccc3[nH]c4ccccc4c23)cc1)C(=O)O | 4.6 | 48.2
